Measurements reported in ChEMBL document CHEMBL1125370, “Cardiotonic agents. Synthesis and cardiovascular properties of novel 2-arylbenzimidazoles and azabenzimidazoles” (J Med Chem, 1992).
The source made the active and inactive calls. No cut-off for these calls is given here.

Key:
[1] = species: Cavia porcellus; test: The compound was tested in vitro for inotropic activity in isolated left atria from guinea pig;No effect at a maximal concentration of 50 uM,; type: functional
Summary of the method: (§1)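 Isolated left atria preparation. Tension max is the maximal increase in developed tension. […] EC50 was not calculated when tension max was below 250 mg. Bracketed values give the maximal concentration used, and no effect was recorded up to that concentration. Values are means ± SEM.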

[2] = tested on: Canis familiaris; test: In vivo hypotension in anesthetized dog, expressed as the dose of the drug producing a 25% decrease in diastolic arterial pressure (DAP) from control value.; type: functional; conditions: Canis lupus familiaris, Artery
[3] = species: Cavia porcellus; test: The compound was tested in vitro for inotropic activity expressed as the maximal increase in developed tension. in isolated left atria from guinea pig;No effect at a maximal concentration of 50 uM; type: functional
Summary of the method: (§2)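 Isolated left atria preparation. Tension max is the maximal increase in developed tension. Bracketed values give the maximal concentration used, and no effect was recorded up to that concentration. Values are means ± SEM.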

[4] = tested on: Canis familiaris; test: In vivo contractility in anesthetized dog expressed as dose which produced a 50% increase in dP/dt max from the control value; type: functional, Canis lupus familiaris
[5] = species: Cavia porcellus; test: The compound was tested in vitro for inotropic activity expressed as the maximal increase in developed tension. in isolated left atria from guinea pig,No effect at a maximal concentration of 20 uM; type: functional; summary of the method: as §1
[6] = species: Cavia porcellus; test: The compound was tested in vitro for inotropic activity in isolated left atria from guinea pig. No effect at a maximal concentration of 20 uM,; type: functional; summary of the method: as §1
[7] = tested on: Canis familiaris; test: In vivo hypotension in anesthetized dog expressed as the dose of the drug producing a 25% decrease in DAP from control valueNo effect at a maximal concentration of 50 uM; type: functional; conditions: Canis lupus familiaris
[8] = species: Cavia porcellus; test: In vitro inotropic activity expressed as the maximal increase in developed tension in isolated left atria from guinea pig.; type: functional; summary of the method: as §2
[9] = tested on: Canis familiaris; test: In vivo contractility in anesthetized dog expressed as dose which produced a 50% increase in dP/dt max from the control value.; type: functional; conditions: Canis lupus familiaris
[10] = species: Cavia porcellus; test: In vitro inotropic activity in isolated left atria from guinea pig.; type: functional; summary of the method: as §2
[11] = species: Cavia porcellus; test: The compound was tested in vitro for chronotropic activity in isolated right atria from guinea pig;No effect at a maximal concentration of 50 uM; type: functional
Summary of the method: (§3)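 Isolated right atria, chronotropic read-out. Rate max is the maximal increase in rate, in beat/min. It comes from three to six experiments and was not calculated when rate max was below 30 beat/min. Bracketed values give the maximal concentration used. Means ± SEM.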

[12] = tested on: Canis familiaris; test: In vivo contractility in conscious dog expressed as dose which produced a 50% increase in dP/dt max from the control value;No effect up to 1 mg/kg; type: functional, organism-based; set-up: dose 1 mg/kg; conditions: Canis lupus familiaris
Summary of the method: (§4)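 Male beagles (12–15 kg) carried a Königsberg transducer implanted in the left ventricle to record dP/dt max and arterial pressure. Drug or placebo was given by gastric tube as a 1% gum arabic suspension. Effects were followed for 5 h.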

[13] = species: Cavia porcellus; test: The compound was tested in vitro for chronotropic activity in isolated right atria from guinea pig; type: functional; summary of the method: as §3
[14] = species: Cavia porcellus; test: The compound was tested in vitro for chronotropic activity expressed as the maximal increase in beat/min in isolated right atria from guinea pig
[15] = tested on: Canis familiaris; test: In vivo contractility in conscious dog expressed as dose which produced a 50% increase in dP/dt max from the control value; type: functional; conditions: Canis lupus familiaris; summary of the method: as §4

| EC50 [10] [µM] | EC50 [13] [µM] | Compound | ED25 [2] [mg/kg] | Ionotropic activity [8] [mg] | ED50 [9] [mg/kg] | Rate max [14] [beats min-1] | ED50 [15] [mg/kg] | further results |
| --- | --- | --- | --- | --- | --- | --- | --- | --- |
|  |  | Cc1cc2[nH]c(-c3ccc(-n4ccnc4)cc3)nc2cc1-n1ccnc1.Cl.O | > 3 |  |  |  |  | EC50 [1]: Not Active; Ionotropic activity [3]: inactive; Contractility [4]: > 3 mg/kg |
|  |  | c1ccc(Nc2ncccc2-c2nc3cc(-n4ccnc4)ccc3[nH]2)cc1 |  |  |  |  |  | Ionotropic activity [5]: inactive; EC50 [6]: Not Active |
| > 50 |  | c1ccc(-c2nc3cc(-n4ccnc4)ccc3[nH]2)nc1 |  | 170 | > 3 |  |  | ED25 [7]: 3 mg/kg; EC50 [11]: Not Active |
|  |  | c1cc(-c2nc3c[nH]c(-n4ccnc4)nc-3n2)ccn1 |  |  |  |  |  | ED50 [12]: inactive |
| 4.7 | 22 | Cc1[nH]c(=O)c(C#N)cc1-c1ccncc1 [MILRINONE] | 1 | 580 | 0.15 | 70 | 2 |  |
| 34 | 20 | O=C1CCC(c2ccc(Nc3ccncc3)cc2)=NN1 [SENAZODAN] | 0.1 | 410 | 0.009 | 39 | 0.1 |  |
| 31 | 100 | COc1cc([S+](C)[O-])ccc1-c1nc2cccnc2[nH]1 (stereo not drawn) [SULMAZOLE] | 5 | 600 | 1 | 88 | 10 |  |
